Most compounds without a hit are left out; they make up all but 2.6% or so of the library.
Apaf-1 inh – inhibitors of human Apaf-1 apoptosome; O14727; reconstituted apoptosome caspase-3 activity, DEVD-Rh110 fluorescence; inhibition, % at 20 µM; 330,000 tested, 0.71% active; active means inhibition of at least 40% at 20 µM;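 further: plate controls were DMSO wells for no effect and DEVD-CHO caspase inhibitor wells for full effect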
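Material: cell-free apoptosome with Apaf-1, procaspase-3 and caspase-9; Buffer or medium: Hepes pH 7.5 with detergent and BSA; Reagent: cytochrome c trigger plus (Z-DEVD)2-Rh110 caspase-3 substrate; Times: compound with Apaf-1, dATP, procaspase-3 30 min, then 50 min reaction, room temperature; Technique: Rh110 fluorescence intensity.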
PAD4 inh – PAD4 (human) enzyme inhibition; Q9UM07; recombinant PAD4, RCA probe fluorescence polarization; inhibition, % at 6.36 µM; 330,000 tested, 0.41% active;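 active means percent inhibition above a cutoff equal to the mean of all tested compounds plus 3 SD, cut at about 15% in these data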;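 further: 0% = PAD4 with RCA probe and DMSO and 100% = probe without PAD4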
GSTO1 inh – blocks human GSTO1 in RBBP9 counter-screen; inhibition, % at 5.96 µM; 300,000 tested, 1.1% active; recombinant GSTO1, activity-based probe fluorescence polarization; P78417;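 active means inhibition above the campaign mean inhibition plus 3 SD, cut at about 35% in these data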;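 further: 0% = GSTO1-1 with DMSO and 100% = wells lacking GSTO1-1 enzyme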
TDP2 absorb – blocks human TDP2 phosphodiesterase activity | O95551 | recombinant TDP2, T5PNP hydrolysis, p-nitrophenol absorbance 415 nm | inhibition, % at 12.8 µM | 370,000 tested, 0.34% active | AID 720702;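 active means inhibition above the mean of all tested compounds plus 3 SD, set per campaign, cut at about 25% in these data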;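 further: 0% = DMSO with enzyme and 100% = buffer with substrate but no TDP2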
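Incubation: 2 h at 37 °C; Test system: recombinant human TDP2; Quantity: enzyme 120 nM; Read-out basis: percent inhibition; Medium: 50 mM Tris-HCl pH 7.5 with Mg2+, KCl, DTT, BSA; Repeats: single replicate; Compound: 12.8 µM single point, 1% DMSO; Signal: epi absorbance; Reagent: 5 mM T5PNP chromogenic substrate; Benchmarks: no-enzyme high, DMSO-plus-enzyme low.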
PRMT1 FP inh – inhibitors of human PRMT1; Q99873; recombinant PRMT1, activity-based probe fluorescence polarization; inhibition, % at 2.79 µM; 370,000 tested, 1.3% active; AID 652257;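 active means inhibition above about 21% made by adding two undisclosed values, limit read from the data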
PRMT1 confirm – confirmation of human PRMT1 inhibitors. shares compounds with PRMT1 FP inh. recombinant His-PRMT1, activity-based probe fluorescence polarization. inhibition, % at 2.79 µM. 3,300 tested, 42% active;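 active means mean inhibition across replicates above the hit cutoff derived for the earlier primary screen, cut at about 22% in these data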
Active calls of the source: *; / = no result given.

SMILES	Apaf-1 inh	PAD4 inh	GSTO1 inh	TDP2 absorb	PRMT1 FP inh	PRMT1 confirm
On1ccccc1=S	/	3	27	-4	88*	88*
CN1/C(=C/C(=O)c2cccs2)Sc2ccccc21	-3	-1	3	-14	25*	1
Cc1nc2ccccn2c1C(O)(c1ccccc1)c1ccccc1	/	/	/	2	3	/
COc1ccc(C2=Nn3c(nnc3-c3ccncc3)SC2)cc1OC	11	-5	-10	-2	1	/
Cc1cc(Cl)ccc1N=c1ssnc1Cl	1	-4	12	4	44*	94*
C[C@H]1COc2cc(N(C)CCO)ccc2S(=O)(=O)N1	/	/	/	5	-1	/
O=C(NN1C(=O)C2C3C=CC(O3)C2C1=O)c1cccc(Br)c1 (centres undefined)	4	0	4	-9	40*	8
c1ccc(-c2csc(NNC3=NCCCCC3)n2)cc1	24	9	14	1	67*	17
CCN1C(=O)[C@H]2[C@H]3CN=C(SCC(=O)c4ccccc4)N3[C@@](CC)(C(=O)OC)[C@H]2C1=O	4	5	/	-3	69*	44*
CCOC(=O)[C@]12CCC=C1N(Cc1cccc3ccccc13)C(=O)[C@H](CC(=O)NCCCCc1ccccc1)C2	/	/	/	5	-2	/
C#CCOCCOCCOCCNc1nc(N2CCN(C(=O)CCCCCCCCCCNC(=O)[C@@H](CCSC)n3cc(CCO)nn3)CC2)nc(N2CCN(C(=O)CCCCCCCCCCNC(=O)[C@@H]([C@H](C)O)n3cc(C)nn3)CC2)n1	34	-1	-22	0	0	/
Cc1cccc(/N=C/c2c(C)[nH]n(-c3ccccc3)c2=O)n1	4	-10	-3	18	-2	/
O=C(CSC1=NCCS1)NC(c1ccccc1)c1ccccc1	-6	7	0	5	58*	66*
CSc1ccccc1NC(=O)CN(C)Cc1c(O)ccc2ccccc12	15	-3	-1	-19	39*	30*
O=C(Nc1nc(-c2ccco2)c(-c2ccco2)s1)C1CCC1	20	-5	1	7	35*	19
CC(C)NC(=O)C1(C)CN(S(C)(=O)=O)CC(=O)N1CCCn1ccnc1 (centres undefined)	/	/	/	13	0	/
COCc1cc(=O)n2[nH]c(-c3ccsc3-n3c(C)ccc3C)cc2n1	8	-3	28	5	45*	4
Nc1ccc2c(c1)C/C(=C/c1ccco1)C2=O	37	1	28	1	39*	33*
Nc1ccc(Oc2ccc(F)cc2)nc1	-23	-6	8	0	26*	-3
Cc1sc2ncnc(Sc3ccccc3C(=O)Nc3ccc(Br)cc3)c2c1C	12	10	0	-8	35*	23*
CN(C)CC(=O)N[C@@H]1C[C@@H]2O[C@@H](CO)CC[C@@H]2O[C@@H]1CCc1ccc(C2=CCCCC2)cc1	/	/	/	-1	1	/
Cc1cc(C)n2nc(CCCO)nc2n1	4	2	2	2	0	/
CCCCNC(=O)C(NC(=O)c1cnc(C)cn1)C(=O)c1ccccc1 (centres undefined)	/	/	/	11	5	/
CCC(=O)N1CCc2cc(Br)c(S(=O)(=O)NCCCN(C)Cc3ccccc3)cc21	/	/	/	2	-1	/
O=c1c2ccccc2sn1-c1ccc(Cl)cc1Cl	/	/	/	1	74*	94*
SMILES	Apaf-1 inh	PAD4 inh	GSTO1 inh	TDP2 absorb	PRMT1 FP inh	PRMT1 confirm
CCOc1ccc(N2C(=O)CC(NC3CCN(C(=O)c4cccc(Cl)c4)CC3)C2=O)cc1 (centres undefined)	-3	-1	5	-6	65*	2
CC1CCCCN1C(=O)CSc1nnc(-c2cccnc2)o1 (centres undefined)	-4	1	3	1	0	/
COc1ccc(N2C(=O)CC(N3CCC(O)(c4ccc(Br)cc4)CC3)C2=O)cc1 (centres undefined)	-4	1	4	6	50*	2
O=C(CSc1nnc(-c2cccs2)o1)c1ccc2c(c1)OCO2	/	/	/	5	1	/
CCCCCCCCN1[C@@H](CC(=O)O)c2cc(C(F)(F)F)ccc2S1(=O)=O	1	1	2	0	4	/
COC(=O)CC1CCc2cc(C)cc(C(=O)CC(C)C)c2O1 (centres undefined)	/	/	/	-4	3	/
O=c1[nH][nH]c(-c2ccccc2O)c1C(C[N+](=O)[O-])c1ccccc1 (centres undefined)	7	-8	29	10	0	/
CC(=O)c1ccc2noc(-c3ccccc3)c2c1	-3	-6	6	4	1	/
COC(=O)[C@]12C[C@H](CC(=O)NCc3cccc(C(F)(F)F)c3)C(=O)N(Cc3ccco3)C1=C[C@H](C(C)(C)C)O[C@@H]2C	/	/	/	-5	3	/
Cc1ccc(-c2nn(CCC#N)cc2C=C(C#N)C#N)cc1	9	0	8	3	-1	/
C=CCn1c(SCC(=O)N2CCOCC2)nc2scc(-c3ccco3)c2c1=O	8	-1	1	/	/	/
CCc1c(-c2ccc(OC)cc2)ncn1Cc1cccc(-c2ccccc2)c1	/	/	/	2	2	/
COC(=O)C1=C(Nc2ccccc2NC(=O)c2ccccc2C(=O)O)CSC1	0	3	6	-9	26*	6
C(=Cc1c[nH]c2ccccc12)c1nccc2ccccc12	/	/	/	-3	52*	10
Cc1ccc(-c2csc3nc(C)n(-n4cccc4)c(=O)c23)o1	0	4	8	7	26*	7
Cc1nc2ccc(C(=O)N3c4ccccc4N=C(c4ccc5c(c4)OCO5)C3C(=O)NCc3ccccc3)cc2[nH]1 (centres undefined)	/	/	/	3	3	/
O=C(O)c1cccc(NS(=O)(=O)c2ccc3nnn(O)c3c2)c1	3	-2	-2	-2	-1	/
C/C(=N\Nc1ccc(Cl)c(C(=O)O)c1)c1ccc[nH]1	-7	-1	17	-6	32*	5
Cc1ccc(C2CC2c2n[nH]c(=S)n2-c2ccc(Cl)cc2)cc1 (centres undefined)	15	-2	-4	-13	27*	11
CCC(C)[C@H](NC(=O)Nc1cccc(Br)c1)C(=O)OC (some centres undefined)	7	0	2	-23	-2	/
S=c1[nH]c2ccc(Cc3ccc4[nH]c(=S)[nH]c4c3)cc2[nH]1	-11	-1	-14	-8	30*	7
CCC(C)(C)n1nnnc1C(c1ccc2ncccc2c1)N1CCN(c2nc3ccccc3s2)CC1 (centres undefined)	22	4	-7	-1	-1	/
Cc1ccc(-c2nc3ccc(C)cn3c2CC2CCCCC2)cc1	/	/	/	-12	10	/

Compound activity from PubChem BioAssay.
